In brackets after ≈: the same amount, converted by molar mass.
Legend:
[1] = system: Bifidobacterium thermophilum; experiment: Antimicrobial activity against 60 min 1 M HCl-stressed Bifidobacterium thermophilum ATCC 25866 after 18 hrs; assay type: functional
How it was run: (§1)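 Mid-log MRS culture pelleted and resuspended in MRS broth brought to pH 2.0 with 1 M HCl, held anaerobically at 37°C for 60 min, then subcultured in MRS (pH 6.5) for 24 h anaerobically before MIC testing by broth microdilution (as for unstressed cells). Table footnote gives 18 h anaerobic regrowth after the stress. MIC is the median of four repetitions.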

Bifidobacterium longum [2] = experiment: Antimicrobial activity against Bifidobacterium longum ATCC 15707; assay type: functional
How it was run: (§2)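 Broth microdilution in MRS plus 0.05% L-cysteine-HCl. Mid-log culture adjusted to OD650 0.1, giving about 2.5 × 10^4 to 5.0 × 10^4 CFU/well, then added to twofold serial dilutions of agent. Plates incubated anaerobically at 37°C for 18 h and read at OD650. MIC is the lowest concentration matching the uninoculated blank OD, taken as the median of four repeats.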

Bifidobacterium breve [3] = experiment: Antimicrobial activity against Bifidobacterium breve ATCC 15700; assay type: functional; how it was run: as §2
Bifidobacterium bifidum [4] = experiment: Antimicrobial activity against Bifidobacterium bifidum R0071; assay type: functional; how it was run: as §2
[5] = system: Bifidobacterium pseudolongum; experiment: Antimicrobial activity against Bifidobacterium pseudolongum ATCC 25562; assay type: functional; how it was run: as §2
[6] = system: Bifidobacterium thermophilum; experiment: Antimicrobial activity against 90 mins oxgall-stressed Bifidobacterium thermophilum ATCC 25866 after 18 hrs; assay type: functional
How it was run: (§3)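 Cells pelleted from mid-log MRS culture and resuspended in MRS (initial pH 6.5) with 0.3% (wt/vol) oxgall for 90 min anaerobically at 37°C. They were then regrown in MRS pH 6.5 for 24 h (footnote: 18 h) anaerobically and tested for MIC by the same broth microdilution assay. Median of four repetitions.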

Bifidobacterium animalis [7] = experiment: Antimicrobial activity against 90 mins hydrogen peroxide-stressed Bifidobacterium animalis ATCC 27536 after 18 hrs; assay type: functional
How it was run: (§4)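 Stress applied for 90 min at 37°C under anaerobic conditions, using MRS (initial pH 6.5) containing H2O2 at each strain's own inhibitory concentration. The H2O2 level was set beforehand by microplate tolerance testing. Challenged cells were regrown in MRS for 24 h (footnote: 18 h) before MIC testing by broth microdilution. Median of four repetitions.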

[8] = Antimicrobial activity against Bifidobacterium infantis ATCC 15697; assay type: functional, Bifidobacterium longum subsp. infantis; conditions: Bifidobacterium longum; how it was run: as §2
Bifidobacterium breve [9] = experiment: Antimicrobial activity against 90 mins hydrogen peroxide-stressed Bifidobacterium breve R0070 after 18 hrs; assay type: functional; how it was run: as §4
Bifidobacterium bifidum [10] = experiment: Antimicrobial activity against 90 mins oxgall-stressed Bifidobacterium bifidum BB12 after 18 hrs; assay type: functional; how it was run: as §3
Bifidobacterium bifidum [11] = experiment: Antimicrobial activity against 90 mins oxgall-stressed Bifidobacterium bifidum ATCC 15696 after 18 hrs; assay type: functional; how it was run: as §3
Bifidobacterium animalis [12] = experiment: Antimicrobial activity against 60 min 1 M HCl-stressed Bifidobacterium animalis ATCC 27536 after 18 hrs; assay type: functional; how it was run: as §1
Bifidobacterium longum [13] = experiment: Antimicrobial activity against 90 mins hydrogen peroxide-stressed Bifidobacterium longum P/N 601377 after 18 hrs; assay type: functional; how it was run: as §4
Bifidobacterium longum [14] = experiment: Antimicrobial activity against Bifidobacterium longum R0175; assay type: functional; how it was run: as §2
Bifidobacterium bifidum [15] = experiment: Antimicrobial activity against 60 min 1 M HCl-stressed Bifidobacterium bifidum BB12 after 18 hrs; assay type: functional; how it was run: as §1
Bifidobacterium bifidum [16] = experiment: Antimicrobial activity against 90 mins hydrogen peroxide-stressed Bifidobacterium bifidum R0071 after 18 hrs; assay type: functional; how it was run: as §4
Bifidobacterium breve [17] = experiment: Antimicrobial activity against 60 min 1 M HCl-stressed Bifidobacterium breve ATCC 15700 after 18 hrs; assay type: functional; how it was run: as §1
[18] = Antimicrobial activity against 90 mins oxgall-stressed Bifidobacterium infantis ATCC 15697 after 18 hrs; assay type: functional, Bifidobacterium longum subsp. infantis; conditions: Bifidobacterium longum; how it was run: as §3
Bifidobacterium longum [19] = experiment: Antimicrobial activity against 60 min 1 M HCl-stressed Bifidobacterium longum R0175 after 18 hrs; assay type: functional; how it was run: as §1
[20] = system: Bifidobacterium pseudolongum; experiment: Antimicrobial activity against 90 mins oxgall-stressed Bifidobacterium pseudolongum ATCC 25562 after 18 hrs; assay type: functional; how it was run: as §3
Bifidobacterium longum [21] = experiment: Antimicrobial activity against Bifidobacterium longum P/N 601377; assay type: functional; how it was run: as §2
Bifidobacterium breve [22] = experiment: Antimicrobial activity against 90 mins oxgall-stressed Bifidobacterium breve R0070 after 18 hrs; assay type: functional; how it was run: as §3
Bifidobacterium bifidum [23] = experiment: Antimicrobial activity against 90 mins hydrogen peroxide-stressed Bifidobacterium bifidum BB12 after 18 hrs; assay type: functional; how it was run: as §4
Bifidobacterium longum [24] = experiment: Antimicrobial activity against 90 mins oxgall-stressed Bifidobacterium longum ATCC 15708 after 18 hrs; assay type: functional; how it was run: as §3
Bifidobacterium longum [25] = experiment: Antimicrobial activity against 90 mins oxgall-stressed Bifidobacterium longum ATCC 15707 after 18 hrs; assay type: functional; how it was run: as §3
Bifidobacterium breve [26] = experiment: Antimicrobial activity against 60 min 1 M HCl-stressed Bifidobacterium breve R0070 after 18 hrs; assay type: functional; how it was run: as §1
Bifidobacterium bifidum [27] = experiment: Antimicrobial activity against 90 mins oxgall-stressed Bifidobacterium bifidum R0071 after 18 hrs; assay type: functional; how it was run: as §3
Bifidobacterium longum [28] = experiment: Antimicrobial activity against 60 min 1 M HCl-stressed Bifidobacterium longum ATCC 15707 after 18 hrs; assay type: functional; how it was run: as §1
Bifidobacterium animalis [29] = experiment: Antimicrobial activity against Bifidobacterium animalis ATCC 27536; assay type: functional; how it was run: as §2
Bifidobacterium breve [30] = experiment: Antimicrobial activity against 90 mins oxgall-stressed Bifidobacterium breve ATCC 15700 after 18 hrs; assay type: functional; how it was run: as §3
[31] = system: Bifidobacterium thermophilum; experiment: Antimicrobial activity against Bifidobacterium thermophilum ATCC 25866; assay type: functional; how it was run: as §2
Bifidobacterium longum [32] = experiment: Antimicrobial activity against 60 min 1 M HCl-stressed Bifidobacterium longum P/N 601377 after 18 hrs; assay type: functional; how it was run: as §1
[33] = system: Bifidobacterium pseudolongum; experiment: Antimicrobial activity against 60 min 1 M HCl-stressed Bifidobacterium pseudolongum ATCC 25562 after 18 hrs; assay type: functional; how it was run: as §1
[34] = Antimicrobial activity against 60 min 1 M HCl-stressed Bifidobacterium infantis ATCC 15697 after 18 hrs; assay type: functional, Bifidobacterium longum subsp. infantis; conditions: Bifidobacterium longum; how it was run: as §1
Bifidobacterium breve [35] = experiment: Antimicrobial activity against Bifidobacterium breve R0070; assay type: functional; how it was run: as §2
Bifidobacterium animalis [36] = experiment: Antimicrobial activity against 90 mins oxgall-stressed Bifidobacterium animalis ATCC 27536 after 18 hrs; assay type: functional; how it was run: as §3
Bifidobacterium longum [37] = experiment: Antimicrobial activity against 90 mins hydrogen peroxide-stressed Bifidobacterium longum ATCC 15708 after 18 hrs; assay type: functional; how it was run: as §4
Bifidobacterium longum [38] = experiment: Antimicrobial activity against 90 mins hydrogen peroxide-stressed Bifidobacterium longum R0175 after 18 hrs; assay type: functional; how it was run: as §4
Bifidobacterium bifidum [39] = experiment: Antimicrobial activity against Bifidobacterium bifidum ATCC 15696; assay type: functional; how it was run: as §2
Bifidobacterium longum [40] = experiment: Antimicrobial activity against 90 mins oxgall-stressed Bifidobacterium longum P/N 601377 after 18 hrs; assay type: functional; how it was run: as §3
Bifidobacterium bifidum [41] = experiment: Antimicrobial activity against Bifidobacterium bifidum BB12; assay type: functional; how it was run: as §2
Bifidobacterium longum [42] = experiment: Antimicrobial activity against 90 mins hydrogen peroxide-stressed Bifidobacterium longum ATCC 15707 after 18 hrs; assay type: functional; how it was run: as §4
[43] = system: Bifidobacterium thermophilum; experiment: Antimicrobial activity against 90 mins hydrogen peroxide-stressed Bifidobacterium thermophilum ATCC 25866 after 18 hrs; assay type: functional; how it was run: as §4
Bifidobacterium longum [44] = experiment: Antimicrobial activity against 90 mins oxgall-stressed Bifidobacterium longum R0175 after 18 hrs; assay type: functional; how it was run: as §3
Bifidobacterium longum [45] = experiment: Antimicrobial activity against Bifidobacterium longum ATCC 15708; assay type: functional; how it was run: as §2
Bifidobacterium breve [46] = experiment: Antimicrobial activity against 90 mins hydrogen peroxide-stressed Bifidobacterium breve ATCC 15700 after 18 hrs; assay type: functional; how it was run: as §4
Bifidobacterium bifidum [47] = experiment: Antimicrobial activity against 60 min 1 M HCl-stressed Bifidobacterium bifidum R0071 after 18 hrs; assay type: functional; how it was run: as §1

SMILES: NC[C@@H]1O[C@H](O[C@H]2[C@@H](O)[C@H](O[C@@H]3[C@@H](O)[C@H](N)C[C@H](N)[C@H]3O[C@H]3O[C@H](CO)[C@@H](O)[C@H](O)[C@H]3N)O[C@@H]2CO)[C@H](N)[C@@H](O)[C@@H]1O [PAROMOMYCIN]
- MIC [1]: 500 mg/L (≈ 812 µM)
- MIC (Bifidobacterium longum [2]): 250 mg/L (≈ 406 µM)
- MIC (Bifidobacterium breve [3]): 250 mg/L (≈ 406 µM)
- MIC (Bifidobacterium bifidum [4]): 250 mg/L (≈ 406 µM)
- MIC [5]: 250 mg/L (≈ 406 µM)
- MIC [6]: 250 mg/L (≈ 406 µM)
- MIC (Bifidobacterium animalis [7]): 500 mg/L (≈ 812 µM)
- MIC [8]: 250 mg/L (≈ 406 µM)
- MIC (Bifidobacterium breve [9]): 250 mg/L (≈ 406 µM)
- MIC (Bifidobacterium bifidum [10]): 250 mg/L (≈ 406 µM)
- MIC (Bifidobacterium bifidum [11]): 500 mg/L (≈ 812 µM)
- MIC (Bifidobacterium animalis [12]): 500 mg/L (≈ 812 µM)
- MIC (Bifidobacterium longum [13]): 125 mg/L (≈ 203 µM)
- MIC (Bifidobacterium longum [14]): 250 mg/L (≈ 406 µM)
- MIC (Bifidobacterium bifidum [15]): 125 mg/L (≈ 203 µM)
- MIC (Bifidobacterium bifidum [16]): 125 mg/L (≈ 203 µM)
- MIC (Bifidobacterium breve [17]): 125 mg/L (≈ 203 µM)
- MIC [18]: 500 mg/L (≈ 812 µM)
- MIC (Bifidobacterium longum [19]): 250 mg/L (≈ 406 µM)
- MIC [20]: 500 mg/L (≈ 812 µM)
- MIC (Bifidobacterium longum [21]): 250 mg/L (≈ 406 µM)
- MIC (Bifidobacterium breve [22]): 125 mg/L (≈ 203 µM)
- MIC (Bifidobacterium bifidum [23]): 500 mg/L (≈ 812 µM)
- MIC (Bifidobacterium longum [24]): 500 mg/L (≈ 812 µM)
- MIC (Bifidobacterium longum [25]): 125 mg/L (≈ 203 µM)
- MIC (Bifidobacterium breve [26]): 250 mg/L (≈ 406 µM)
- MIC (Bifidobacterium bifidum [27]): 125 mg/L (≈ 203 µM)
- MIC (Bifidobacterium longum [28]): 500 mg/L (≈ 812 µM)
- MIC (Bifidobacterium animalis [29]): 250 mg/L (≈ 406 µM)
- MIC (Bifidobacterium breve [30]): 250 mg/L (≈ 406 µM)
- MIC [31]: 250 mg/L (≈ 406 µM)
- MIC (Bifidobacterium longum [32]): 250 mg/L (≈ 406 µM)
- MIC [33]: 250 mg/L (≈ 406 µM)
- MIC [34]: 250 mg/L (≈ 406 µM)
- MIC (Bifidobacterium breve [35]): 250 mg/L (≈ 406 µM)
- MIC (Bifidobacterium animalis [36]): 125 mg/L (≈ 203 µM)
- MIC (Bifidobacterium longum [37]): 250 mg/L (≈ 406 µM)
- MIC (Bifidobacterium longum [38]): 250 mg/L (≈ 406 µM)
- MIC (Bifidobacterium bifidum [39]): 250 mg/L (≈ 406 µM)
- MIC (Bifidobacterium longum [40]): 62.5 mg/L (≈ 102 µM)
- MIC (Bifidobacterium bifidum [41]): 250 mg/L (≈ 406 µM)
- MIC (Bifidobacterium longum [42]): 500 mg/L (≈ 812 µM)
- MIC [43]: 500 mg/L (≈ 812 µM)
- MIC (Bifidobacterium longum [44]): 125 mg/L (≈ 203 µM)
- MIC (Bifidobacterium longum [45]): 250 mg/L (≈ 406 µM)
- MIC (Bifidobacterium breve [46]): 500 mg/L (≈ 812 µM)
- MIC (Bifidobacterium bifidum [47]): 250 mg/L (≈ 406 µM)

From ChEMBL document CHEMBL1142148, “Antibiotic susceptibility profile of bifidobacteria as affected by oxgall, acid, and hydrogen peroxide stress” (2007)
